Laboratory results published in ChEMBL document CHEMBL2176991 (J Med Chem, 2012).
The source made the active and inactive calls. No cut-off for these calls is given here. Square brackets hold non-standard residues; d marks the D form. Peptide text beside a SMILES is read from it. * marks the point of attachment. X4 = O=C1OC2(c3ccc(O)cc3Oc3cc(O)ccc32)c2cccc(NC(=S)*)c21; βAla = NCCC(=O)O

Tests used:
[1] = system: DU-145; assay: Cellular uptake in human DU145 cells at 10 uM after 1 hr by propidium iodide staining-based FACS flow cytometric analysis; assay type: ADME, cell-based; conditions: du-145, 1 h
Procedure, shortened: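 DU145 cells (4 × 10⁵) incubated 1 h with 10 μM FITC-labeled peptide in serum-free RPMI, then pelleted and washed twice with 0.05% trypsin for 5 min at 37 °C to strip membrane-bound label. Propidium iodide (10 μg/mL, 2 min) used to exclude cells with damaged membranes. At least 10000 events acquired by FACS; uptake reported as geometric mean fluorescence.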

[2] = target: T1, Proprotein convertase subtilisin/kexin type 6 (Homo sapiens, UniProt P29122); assay: Competitive inhibition of human recombinant PACE4 expressed in Drosophila S2 cells using pyroGlu-Arg-Val-Lys-Arg-methyl-coumaryl-7-amide as substrate at pH 6.5 after 60 mins by spectrofluorometric analysis
T1 sequence (P29122 whole entry): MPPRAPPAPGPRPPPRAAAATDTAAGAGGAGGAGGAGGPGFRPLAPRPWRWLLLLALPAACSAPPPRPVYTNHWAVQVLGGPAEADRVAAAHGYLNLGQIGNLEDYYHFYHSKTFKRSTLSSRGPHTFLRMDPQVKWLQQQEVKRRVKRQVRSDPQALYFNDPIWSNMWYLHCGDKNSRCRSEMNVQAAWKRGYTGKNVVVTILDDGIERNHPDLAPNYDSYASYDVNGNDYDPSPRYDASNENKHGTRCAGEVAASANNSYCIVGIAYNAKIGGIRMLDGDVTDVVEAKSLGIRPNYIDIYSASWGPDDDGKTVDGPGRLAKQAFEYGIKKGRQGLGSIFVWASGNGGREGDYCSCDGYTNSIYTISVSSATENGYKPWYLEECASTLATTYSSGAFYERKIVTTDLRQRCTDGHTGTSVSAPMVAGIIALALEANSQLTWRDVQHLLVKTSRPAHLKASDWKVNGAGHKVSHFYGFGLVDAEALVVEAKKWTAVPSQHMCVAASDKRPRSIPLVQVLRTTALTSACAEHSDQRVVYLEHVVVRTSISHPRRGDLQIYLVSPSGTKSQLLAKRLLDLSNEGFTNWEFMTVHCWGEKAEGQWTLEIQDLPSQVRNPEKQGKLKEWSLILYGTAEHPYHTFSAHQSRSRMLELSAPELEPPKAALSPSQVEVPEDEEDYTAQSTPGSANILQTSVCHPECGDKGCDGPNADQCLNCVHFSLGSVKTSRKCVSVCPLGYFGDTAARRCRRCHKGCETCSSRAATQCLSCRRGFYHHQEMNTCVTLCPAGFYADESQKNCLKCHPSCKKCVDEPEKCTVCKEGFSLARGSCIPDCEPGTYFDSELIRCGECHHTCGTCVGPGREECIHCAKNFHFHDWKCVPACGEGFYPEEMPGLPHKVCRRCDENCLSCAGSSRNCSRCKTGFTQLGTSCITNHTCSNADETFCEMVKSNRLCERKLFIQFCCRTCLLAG
Procedure, shortened: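 Soluble human PACE4 purified from S2 conditioned medium, assayed in 20 mM Bis-Tris pH 6.5, 1 mM CaCl₂, 1.8 mg/mL BSA with 100 μM substrate, 37 °C, 60 min. Real-time fluorescence read; inhibitors added at decreasing concentrations. Ki from IC50 by Cheng–Prusoff, Km 3.5 μM. Means of three independent experiments.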

[3] = system: DU-145; assay: Cytotoxicity against human DU145 cells assessed as growth inhibition after 72 hrs by MTT assay; assay type: functional, cell-based; conditions: DU-145, 72 h
Procedure, shortened: (§1)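 Cells plated in 96-well format: DU145 and PC3 at 1500/well, LNCaP at 2500/well on poly-lysine. After 24 h, medium was changed and peptide added for 72 h in RPMI 1640 (5% FBS for DU145, 10% for LNCaP and PC3). MTT at 1 mg/mL final for 4 h (DU145, LNCaP) or 6 h (PC3). Formazan dissolved in 2-propanol-HCl and signal normalized to vehicle (water, 0.1% DMSO). IC50 from curve fitting.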

[4] = target: Furin (Homo sapiens, UniProt P09958); assay: Competitive inhibition of human recombinant furin expressed in Drosophila S2 cells using pyroGlu-Arg-Val-Lys-Arg-methyl-coumaryl-7-amide as substrate at pH 7.5 after 60 mins by spectrofluorometric analysis
Procedure, shortened: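 Recombinant soluble human furin from S2 medium, tested in 100 mM Hepes pH 7.5, 1 mM CaCl₂, 1 mM β-mercaptoethanol, 1.8 mg/mL BSA; substrate 100 μM, 37 °C, 60 min, kinetic fluorescence read. Inhibitors added at decreasing concentrations. Ki derived from IC50 by Cheng–Prusoff using Km 4.61 μM; three independent experiments.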

[5] = organism: Homo sapiens; assay: Selectivity ratio of Ki for human recombinant furin to Ki for human recombinant PACE4
[6] = system: LNCaP; assay: Cell cycle arrest in human LNCAP cells assessed as accumulation at S phase at 200 uM after 96 hrs by propidium iodide staining-based FACS flow cytometric analysis (reference value: 15.6 +/- 1.3 %); assay type: functional
[7] = system: LNCaP; assay: Cell cycle arrest in human LNCAP cells assessed as decrease in accumulation at S phase after 96 hrs by propidium iodide staining-based FACS flow cytometric analysis; assay type: functional
[8] = system: PC-3; assay: Cytotoxicity against human PC3 cells assessed as growth inhibition after 72 hrs by MTT assay; assay type: functional, cell-based; procedure, shortened: as §1
[9] = system: LNCaP; assay: Cell cycle arrest in human LNCAP cells assessed as accumulation at G0/G1 phase at 100 uM after 96 hrs by propidium iodide staining-based FACS flow cytometric analysis (reference value: 74.3 +/- 0.1 %); assay type: functional
[10] = system: LNCaP; assay: Cell cycle arrest in human LNCAP cells assessed as accumulation at G0/G1 phase after 96 hrs by propidium iodide staining-based FACS flow cytometric analysis
[11] = system: LNCaP; assay: Cytotoxicity against human LNCAP cells assessed as growth inhibition after 72 hrs by MTT assay; assay type: functional, cell-based; procedure, shortened: as §1
[12] = Stability of the compound in presence of aminopeptidase; assay type: ADME

Furin, sequence (P09958 whole entry): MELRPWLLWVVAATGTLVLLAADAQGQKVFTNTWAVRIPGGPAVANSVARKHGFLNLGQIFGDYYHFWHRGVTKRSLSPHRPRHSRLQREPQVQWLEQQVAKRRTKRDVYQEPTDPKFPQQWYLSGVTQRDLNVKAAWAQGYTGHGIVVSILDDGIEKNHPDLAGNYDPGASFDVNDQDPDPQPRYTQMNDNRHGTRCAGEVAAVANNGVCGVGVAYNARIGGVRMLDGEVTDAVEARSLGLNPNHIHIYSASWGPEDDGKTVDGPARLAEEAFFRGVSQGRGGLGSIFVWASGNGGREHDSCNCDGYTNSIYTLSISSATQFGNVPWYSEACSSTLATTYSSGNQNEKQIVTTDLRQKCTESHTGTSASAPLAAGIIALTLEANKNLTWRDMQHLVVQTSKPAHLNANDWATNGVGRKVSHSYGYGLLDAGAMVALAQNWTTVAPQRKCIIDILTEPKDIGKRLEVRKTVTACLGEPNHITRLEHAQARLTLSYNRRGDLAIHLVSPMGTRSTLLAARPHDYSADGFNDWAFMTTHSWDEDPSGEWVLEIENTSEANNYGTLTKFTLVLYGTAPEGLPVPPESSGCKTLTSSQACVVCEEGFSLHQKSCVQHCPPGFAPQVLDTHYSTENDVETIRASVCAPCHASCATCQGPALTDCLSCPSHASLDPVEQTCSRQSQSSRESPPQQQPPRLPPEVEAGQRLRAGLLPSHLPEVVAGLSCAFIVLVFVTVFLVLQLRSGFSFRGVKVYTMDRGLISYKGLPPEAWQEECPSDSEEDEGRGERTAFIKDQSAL

CC(C)C[C@H](NC(=O)CCNC(=S)Nc1cccc2c1C(=O)OC21c2ccc(O)cc2Oc2cc(O)ccc21)C(=O)N[C@@H](CC(C)C)C(=O)N[C@@H](CC(C)C)C(=O)N[C@@H](CC(C)C)C(=O)N[C@@H](CCCNC(=N)N)C(=O)N[C@H](C(=O)N[C@@H](CCCCN)C(=O)N[C@@H](CCCNC(=N)N)C(N)=O)C(C)C ({X4-βAla}-LLLLRVKR-NH2)
Drug uptake [1]: Active

CC(=O)OCCOCCOCCOCCOCCOCCOCCOCCN[C@@H](CC(C)C)C(=O)N[C@@H](CC(C)C)C(=O)N[C@@H](CC(C)C)C(=O)N[C@@H](CC(C)C)C(=O)N[C@@H](CCCNC(=N)N)C(=O)N[C@H](C(=O)N[C@@H](CCCCN)C(=O)N[C@@H](CCCNC(=N)N)C(N)=O)C(C)C
Ki [2]: 19 nM
IC50 [3]: > 500 µM
Ki [4]: 480 nM

NCCCC[C@H](NC(=O)[C@H](CCCCN)NC(=O)[C@H](CCCN=C(N)N)NC(=O)[C@H](CC(=O)O)NC(=O)[C@H](Cc1ccccc1)NC(=O)CN)C(=O)N[C@@H](CCCN=C(N)N)C(=O)O (H-GFDRKKR-OH)
Ki [2]: > 1000 nM
Ki [4]: > 1000 nM

C[C@H](N)C(=O)N[C@@H](CCCCN)C(=O)N[C@@H](CCCNC(=N)N)C(=O)N[C@@H](CCCNC(=N)N)C(=O)N[C@H](C(=O)N[C@@H](CCCCN)C(=O)N[C@@H](CCCNC(=N)N)C(=O)O)[C@@H](C)O (H-AKRRTKR-OH)
Ki [2]: 0.4 nM
Ratio Ki [5]: 4.2

CC(=O)CCCCCCCCN[C@@H](CC(C)C)C(=O)N[C@@H](CC(C)C)C(=O)N[C@@H](CC(C)C)C(=O)N[C@@H](CC(C)C)C(=O)N[C@@H](CCCNC(=N)N)C(=O)N[C@H](C(=O)N[C@@H](CCCCN)C(=O)N[C@@H](CCCNC(=N)N)C(N)=O)C(C)C
Ki [2]: 23 nM
IC50 [3]: 80 µM
Ki [4]: 500 nM

CC(=O)N[C@@H](CC(C)C)C(=O)N[C@@H](CC(C)C)C(=O)N[C@@H](CC(C)C)C(=O)N[C@@H](CCCN=C(N)N)C(=O)N[C@H](C(=O)N[C@@H](CCCCN)C(=O)N[C@@H](CCCN=C(N)N)C(N)=O)C(C)C
Ki [2]: 18 nM
Ki [4]: 400 nM

N=C(N)NCCC[C@H](NC(=O)[C@H](CCCCN)NC(=O)[C@H](CCCCN)NC(=O)[C@H](CCCNC(=N)N)NC(=O)[C@H](CC(=O)O)NC(=O)[C@H](Cc1ccccc1)NC(=O)CN)C(=O)O (H-GFDRKKR-OH)
Ratio Ki [5]: 1

CC(C)C[C@H](NC(=O)[C@@H](N)CC(C)C)C(=O)N[C@@H](CCCNC(=N)N)C(=O)N[C@@H](CCCNC(=N)N)C(=O)N[C@@H](C)C(=O)N[C@@H](CCCCN)C(=O)N[C@@H](CCCNC(=N)N)C(=O)O (H-LLRRAKR-OH)
Ki [2]: 0.34 nM
Ratio Ki [5]: 36

CC(=O)N[C@@H](CC(C)C)C(=O)N[C@@H](CC(C)C)C(=O)N[C@@H](CC(C)C)C(=O)N[C@@H](CC(C)C)C(=O)N[C@@H](CCCNC(=N)N)C(=O)N[C@H](C(=O)N[C@@H](CCCCN)C(=O)N[C@@H](CCCNC(=N)N)C(N)=O)C(C)C (Ac-LLLLRVKR-NH2)
Activity [6]: 9.3%
Activity [7]: Dose-dependent effect
growth inhibition (GI) [8]: inactive
Activity [9]: 79.7%
Activity [10]: Dose-dependent effect

CC(=O)N[C@@H](CC(C)C)C(=O)N[C@@H](CC(C)C)C(=O)N[C@@H](CC(C)C)C(=O)N[C@@H](CC(C)C)C(=O)N[C@@H](CCCNC(=N)N)C(=O)N[C@H](C(=O)N[C@@H](CCCCN)C(=O)N[C@H](CCCNC(=N)N)C(N)=O)C(C)C (Ac-LLLLRVK[dR]-NH2)
IC50 [11]: 390 µM
IC50 [3]: 440 µM

CC(C)C[C@H](N)C(=O)N[C@@H](CCCNC(=N)N)C(=O)N[C@@H](CCCNC(=N)N)C(=O)N[C@@H](CCCNC(=N)N)C(=O)N[C@H](C(=O)N[C@@H](CCCCN)C(=O)N[C@@H](CCCNC(=N)N)C(=O)O)C(C)C (H-LRRRVKR-OH)
Ratio Ki [5]: 1.3

CC(=O)N[C@H](CC(C)C)C(=O)N[C@@H](CC(C)C)C(=O)N[C@@H](CC(C)C)C(=O)N[C@@H](CC(C)C)C(=O)N[C@@H](CCCN=C(N)N)C(=O)N[C@H](C(=O)N[C@@H](CCCCN)C(=O)N[C@@H](CCCN=C(N)N)C(N)=O)C(C)C
Stability [12]: Stable

CC(C)[C@H](N)C(=O)N[C@@H](CCCCN)C(=O)N[C@@H](CCCNC(=N)N)C(=O)N[C@@H](CCCNC(=N)N)C(=O)N[C@H](C(=O)N[C@@H](CCCCN)C(=O)N[C@@H](CCCNC(=N)N)C(=O)O)C(C)C (H-VKRRVKR-OH)
Ratio Ki [5]: 2.7

CC(C)[C@H](N)C(=O)N[C@@H](CCCCN)C(=O)N[C@@H](CCCN=C(N)N)C(=O)N[C@@H](CCCN=C(N)N)C(=O)N[C@H](C(=O)N[C@@H](CCCCN)C(=O)N[C@@H](CCCN=C(N)N)C(=O)O)C(C)C (H-VKRRVKR-OH)
Ki [2]: 2 nM

CC(=O)N[C@@H](CC(C)C)C(=O)N[C@@H](CC(C)C)C(=O)N[C@@H](CCCN=C(N)N)C(=O)N[C@H](C(=O)N[C@@H](CCCCN)C(=O)N[C@@H](CCCN=C(N)N)C(N)=O)C(C)C
Ki [2]: 240 nM
Ki [4]: 900 nM

CC(C)[C@H](N)C(=O)N[C@@H](CCCCN)C(=O)N[C@@H](CCCCN)C(=O)N[C@@H](CCCNC(=N)N)C(=O)N[C@H](C(=O)N[C@@H](CCCCN)C(=O)N[C@@H](CCCNC(=N)N)C(=O)O)[C@@H](C)O (H-VKKRTKR-OH)
Ratio Ki [5]: 2.2

N=C(N)NCCC[C@H](NC(=O)[C@H](CCCCN)NC(=O)[C@H](CO)NC(=O)[C@H](CCCNC(=N)N)NC(=O)[C@H](CCC(=O)O)NC(=O)[C@H](CCCCN)NC(=O)[C@@H](N)CCC(=O)O)C(=O)O (H-EKERSKR-OH)
Ratio Ki [5]: 1.3

CC(C)C[C@H](N)C(=O)N[C@@H](CCCN=C(N)N)C(=O)N[C@@H](CCCN=C(N)N)C(=O)N[C@@H](CCCN=C(N)N)C(=O)N[C@H](C(=O)N[C@@H](CCCCN)C(=O)N[C@@H](CCCN=C(N)N)C(=O)O)C(C)C (H-LRRRVKR-OH)
Ki [2]: 7 nM
Ki [4]: 9 nM
